Data reported in PubChem BioAssay.
Records with an inconclusive call do not appear.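 Rule for the calls, unless noted: active = growth inhibition above 25% in both replicates, a cutoff set 3 SD above the mean; inconclusive = above 25% in only one replicate; inactive = the rest.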

Columns and labels:
[1] = S. cerevisiae growth inhibition in permissive medium (OD615), pilot counter-assay for S. cerevisiae lifespan shortening project, permissive growth control (AID 705); settings: OD615, 24 h, at 10 µM, hits give high values
Procedure, shortened: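 System: S. cerevisiae with engineered DeaD lifespan system. Medium: SC raffinose/galactose permissive medium. Doses: single compound dose of 10 µM, 0.25% DMSO final. Schedule: 24 h exposure, 30 °C. Measured by: OD615 turbidity read. Read-out: growth inhibition.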

[2] = S. cerevisiae growth inhibition in restrictive medium, OD615, pilot screen, restrictive growth control, yeast lifespan reduction project (AID 706;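 active = growth inhibition above a set limit, 3 SD over mean compound inhibition, in both replicates, cut at about 43% in these data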;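 note: modified DeaD lifespan yeast strain shifted to restrictive glucose medium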); settings: OD615, 48 h, at 10 µM, hits give high values
Procedure, shortened: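 Assay system – genetically modified Saccharomyces cerevisiae, DeaD replicative lifespan assay strain · Medium – CSMM-D glucose medium · Doses – 10 µM compound, 0.25% DMSO · Times – 4 h pre-incubation, 48 h exposure at 30 °C · Signal – optical density at 615 nm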

[3] = doxorubicin toxicity protection in MRP-1 cells – H69AR cells, CellTiter-Glo, duplicate, MRP-1 activator project, pilot screen (AID 807;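 active = viability increase at or above a cutoff of the median across tested compounds plus 3 SD, cut at about 8.5% in these data, passing the limit was not always enough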;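 note: compound pretreatment 18-22 h then 72 h combined with doxorubicin; 0% = doxorubicin alone and 100% = vehicle without doxorubicin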); settings: H69AR viability with doxorubicin, CellTiter-Glo luminescence; at 10 µM; hits give high values
[4] = viability of HCT116 without oncogenic beta-catenin – human colon tumor cells, pilot screen (AID 823;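 active = cell viability at or below a set limit in both duplicate runs, the limit being the all-compound median minus 4 SD, cut at about 23% in these data, passing the limit was not always enough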;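 note: 0% = wells killed by 20 µM Hyamine and 100% = untreated DMSO cell wells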); settings: HCT116 beta-catenin knockout viability, CellTiter-Glo, 60 h; at 10 µM; hits give low values
[5] = viability of PTEN-null HCT116 cells – cell-based, HCT116 clonal line, CellTiter-Glo, pilot screen (AID 824;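 active = viability at or below 27.92% in each of two runs, the all-compound median minus 4 SD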;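 note: 0% = 20 µM Hyamine control and 100% = vehicle cell control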); settings: HCT116 PTEN-deleted viability, 60 h, at 10 µM, hits give low values
[6] = RAM pathway blockade in budding yeast – dse1pr::URA3 reporter, 5-FOA selection, pilot screen (AID 869;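 active = inhibition over a set limit, the all-compound mean plus 3 SD, in both replicate runs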;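 note: 0% = DMSO wells with no growth and 100% = 10 µM 1-NA-PP1 with full growth; RAM network block rescues cells from 5-FOA so hits raise OD615 growth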); settings: S. cerevisiae dse1pr::URA3 5-FOA growth, OD615, 2 d; at 10 µM; hits give high values; strain carries analog-sensitive mutant Cbk1 kinase
[7] = RAM signaling pathway blockade in yeast – S. cerevisiae, Pdr1DBD-CYC8 efflux-inhibited sensitized strain, primary screen (AID 1298;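 active = RAM network inhibition above 8.4% in each of two replicates, 3 SD over the compound average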;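 note: 0% = DMSO untreated cells without growth and 100% = 10 µM 1-NA-PP1 full growth; higher means more yeast growth rescued from 5-FOA killing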); settings: S. cerevisiae cbk1-as DSE1-URA3 strain, 5-FOA growth OD615, 2 d; at 50 µM; hits give high values

CCSc1nnc(NC(=O)c2c(-c3ccccc3Cl)noc2C)s1
inactive: growth inhibition [1] 0.595% | growth inhibition [2] 2.59% | viability increase [3] -1.87% | viability [4] 97.8% | viability [5] 88.2% | inhibition [6] 1.04% | RAM network inhibition [7] 8.79%

CC(=O)N1CCC2(CC1)C(C#N)=C(N)Oc1n[nH]c(C)c12
inactive: growth inhibition [1] -6.98% | growth inhibition [2] 14.8% | viability increase [3] 0.18% | viability [4] 97.9% | viability [5] 98.2% | inhibition [6] 1.04% | RAM network inhibition [7] 6.55%

CCOC(=O)c1cnc2c(C)cccc2c1NCc1ccco1
inactive: growth inhibition [1] -10.5% | growth inhibition [2] -9.38% | viability increase [3] -4.61% | viability [4] 82.5% | viability [5] 79% | inhibition [6] 1.28% | RAM network inhibition [7] -0.77%

COc1ccc(CCN2CC34C=CC(O3)C(C(=O)NCc3ccccc3)C4C2=O)cc1OC (configuration not stated)
inactive: growth inhibition [1] -2.83% | growth inhibition [2] -11.6% | viability increase [3] -1.24% | viability [4] 95.2% | viability [5] 93.9% | inhibition [6] 0.89% | RAM network inhibition [7] 9.27%

CCC(Sc1nccn1C)C(=O)Nc1nnc(C)s1 (configuration not stated)
inactive: growth inhibition [1] -21.2% | growth inhibition [2] 2.97% | viability increase [3] 5% | viability [4] 101% | viability [5] 94.2% | inhibition [6] 1.58% | RAM network inhibition [7] 1.93%

COc1ccc(C2NC(=O)c3n[nH]c(C)c32)c(OC)c1 (configuration not stated)
inactive: growth inhibition [1] -1.65% | growth inhibition [2] 7.6% | viability increase [3] -0.95% | viability [4] 102% | viability [5] 103% | inhibition [6] 2.85% | RAM network inhibition [7] 3.42%

O=C(Nc1nnc(-c2cccs2)o1)c1ccco1
inactive: growth inhibition [1] -0.7% | growth inhibition [2] -3.64% | viability increase [3] -4.39% | viability [4] 93.8% | viability [5] 89.8% | inhibition [6] 0.34% | RAM network inhibition [7] -2.19%

COC(=O)CSC1=C(C#N)C(c2ccc(C(C)C)cc2)CC(=O)N1 (configuration not stated)
inactive: growth inhibition [1] -0.135% | growth inhibition [2] -3.29% | viability increase [3] 0.86% | viability [4] 89.8% | viability [5] 89.3% | inhibition [6] 3.04% | RAM network inhibition [7] 4.09%

C/C(=C\C(=O)c1ccc(C)cc1)Nc1cccc(O)c1
inactive: growth inhibition [1] 4.13% | growth inhibition [2] -2.96% | viability increase [3] -4.74% | viability [4] 99.2% | viability [5] 92.8% | inhibition [6] 2.13% | RAM network inhibition [7] -0.26%

CCN1C(=O)c2cccc3c(NC(=O)c4ccc(S(=O)(=O)N5CCOCC5)cc4)ccc1c23
inactive: growth inhibition [1] 14.5% | growth inhibition [2] 3.86% | viability increase [3] -6.36% | viability [4] 65.6% | viability [5] 65.8% | inhibition [6] 1.11% | RAM network inhibition [7] 2.6%

CCN(CC)S(=O)(=O)c1ccc(NC2c3ccccc3C(=O)N2Cc2ccc3c(c2)OCO3)cc1 (configuration not stated)
inactive: growth inhibition [1] 1.96% | growth inhibition [2] -8.94% | viability increase [3] -2.84% | viability [4] 92.9% | viability [5] 93% | inhibition [6] -0.09% | RAM network inhibition [7] 5.92%

O=C(NCc1ccc2c(c1)OCO2)c1cc2c(s1)CSC2
inactive: growth inhibition [1] -4.81% | growth inhibition [2] 3.8% | viability increase [3] -1.75% | viability [4] 99.2% | viability [5] 95.5% | inhibition [6] 1.75% | RAM network inhibition [7] 0.94%

Cc1cc(C)c(C#N)c(SCC(=O)c2cccs2)n1
inactive: growth inhibition [1] -9.34% | growth inhibition [2] 1.01% | viability increase [3] -4.41% | viability [4] 78% | viability [5] 84.8% | inhibition [6] 1.6% | RAM network inhibition [7] 0.97%

CCOC(=O)C1=C(O)/C(=C/N(C)C)N=C1C
inactive: growth inhibition [1] 4.34% | growth inhibition [2] 5.5% | viability increase [3] -0.31% | viability [4] 103% | viability [5] 106% | inhibition [6] 3.19% | RAM network inhibition [7] 0.56%

Cc1cc(NC(=O)C2CC(c3ccc(F)cc3)=NO2)n(-c2ccccc2)n1 (configuration not stated)
inactive: growth inhibition [1] -12.7% | growth inhibition [2] 2.08% | viability increase [3] 0.96% | viability [4] 97.1% | viability [5] 95.7% | inhibition [6] 1.16% | RAM network inhibition [7] -1.56%

COc1ccc(OC)c2sc(NC(=O)C(C)C)nc12
inactive: growth inhibition [1] -15.2% | growth inhibition [2] -18% | viability increase [3] -1.14% | viability [4] 105% | viability [5] 92% | inhibition [6] 1.31% | RAM network inhibition [7] 9.63%

CS(=O)(=O)Nc1cccc2cccnc12
inactive: growth inhibition [1] 5.63% | growth inhibition [2] -1.19% | viability increase [3] -4.19% | viability [4] 50.4% | viability [5] 56.7% | inhibition [6] 2.3% | RAM network inhibition [7] 0.27%

C=CCSc1nnc2c(n1)[nH]c1c(C)cccc12
inactive: growth inhibition [1] -27.3% | growth inhibition [2] 3.13% | viability increase [3] -5.97% | viability [4] 64.6% | viability [5] 65.6% | inhibition [6] 1.71% | RAM network inhibition [7] 5.38%

Nc1nnc(CCc2ccccc2)s1
inactive: growth inhibition [1] -1.91% | growth inhibition [2] 8.1% | viability increase [3] 0.12% | viability [4] 96.2% | viability [5] 98.9% | inhibition [6] 1.77% | RAM network inhibition [7] 0.62%

Cc1cccc(NC(=O)c2ccc(S(=O)(=O)N3CCCCC3)cc2)n1
inactive: growth inhibition [1] -8.26% | growth inhibition [2] -4% | viability increase [3] 1.43% | viability [4] 94.5% | viability [5] 87% | inhibition [6] -0.09% | RAM network inhibition [7] 0.16%

O=C(Nc1ccccc1F)C1CCCN(S(=O)(=O)c2cccc3cccnc23)C1 (configuration not stated)
inactive: growth inhibition [1] -3.46% | growth inhibition [2] -7.69% | viability increase [3] -1.63% | viability [4] 92.3% | viability [5] 88.8% | inhibition [6] 1.49% | RAM network inhibition [7] 2.96%

COc1ccccc1-n1c2c(cc(C(=O)N3CCC(C)CC3)c1=O)C(=O)CC(C)(C)C2
inactive: growth inhibition [1] -21.2% | growth inhibition [2] -5.49% | viability increase [3] -0.6% | viability [4] 101% | viability [5] 90.7% | inhibition [6] 0.005% | RAM network inhibition [7] 4.67%

Cc1c(C(=O)NCC2CCCO2)sc2nc(-c3ccccc3)cn12 (configuration not stated)
inactive: growth inhibition [1] 7.17% | growth inhibition [2] 8.27% | viability increase [3] 0.89% | viability [4] 109% | viability [5] 95.1% | inhibition [6] 0.15% | RAM network inhibition [7] 1.08%

Cn1c(NC(=O)C2CCCO2)cc(=O)n(C)c1=O (configuration not stated)
inactive: growth inhibition [1] 0.76% | growth inhibition [2] 1.36% | viability increase [3] -0.7% | viability [4] 103% | viability [5] 99.8% | inhibition [6] 0.565% | RAM network inhibition [7] -0.47%

COCCNS(=O)(=O)c1ccc(C2CNC(=O)C2)cc1 (configuration not stated)
inactive: growth inhibition [1] -7.18% | growth inhibition [2] -6.89% | viability increase [3] -1.08% | viability [4] 110% | viability [5] 104% | inhibition [6] 2.2% | RAM network inhibition [7] -1.51%

Cc1noc(C)c1S(=O)(=O)NCc1ccc2c(c1)OCO2
inactive: growth inhibition [1] -1.3% | growth inhibition [2] -6.16% | viability increase [3] -1.12% | viability [4] 97.5% | viability [5] 93.6% | inhibition [6] 2.77% | RAM network inhibition [7] 0.27%

CCOC(=O)CN1C(=O)C(O)(CC(=O)c2ccccn2)c2ccccc21 (configuration not stated)
inactive: growth inhibition [1] -10.3% | growth inhibition [2] 3.35% | viability increase [3] -4.5% | viability [4] 82.8% | viability [5] 92% | inhibition [6] 1.31% | RAM network inhibition [7] 1.78%

COc1ccc(CNc2ccc3cn[nH]c3c2)c(OC)c1OC
inactive: growth inhibition [1] -1.74% | growth inhibition [2] 1.43% | viability increase [3] -2.25% | viability [4] 74.7% | viability [5] 79.7% | inhibition [6] -0.465% | RAM network inhibition [7] 9.01%

CCOC(=O)c1c(C)c(-c2ccccc2)n(CC(=O)N2CCN(C)CC2)c1C
inactive: growth inhibition [1] -19% | growth inhibition [2] -24.2% | viability increase [3] -2.94% | viability [4] 102% | viability [5] 102% | inhibition [6] 2.83% | RAM network inhibition [7] 2.67%

Cn1c(Cn2c(=O)sc3ccccc32)nnc1SCC(=O)Nc1cccc(Cl)c1
inactive: growth inhibition [1] -3.44% | growth inhibition [2] -16.1% | viability increase [3] -0.83% | viability [4] 99.6% | viability [5] 98.8% | inhibition [6] 2.58% | RAM network inhibition [7] 2.23%

CCOC(=O)N1CCC(N2Cc3cccc(C(=O)Nc4ccc(OC)c(OC)c4)c3C2=O)CC1
inactive: growth inhibition [1] -7.4% | growth inhibition [2] -0.92% | viability increase [3] -3.99% | viability [4] 66.2% | viability [5] 66.8% | inhibition [6] 2.03% | RAM network inhibition [7] 1.98%

COc1ccccc1NC(=O)Nc1ccnn1C1CCCCC1
inactive: growth inhibition [1] -7.38% | growth inhibition [2] -10.3% | viability increase [3] -0.89% | viability [4] 92.2% | viability [5] 94.1% | inhibition [6] 2.41% | RAM network inhibition [7] 0.5%

O=C(CCS(=O)(=O)c1cccc2nonc12)NCCc1ccccc1Cl
inactive: growth inhibition [1] -1.5% | growth inhibition [2] -9.76% | viability increase [3] -5.15% | viability [4] 91.2% | viability [5] 82.9% | inhibition [6] 1.33% | RAM network inhibition [7] 4.14%

COc1ccc(-n2c(Cn3c(=O)sc4ccccc43)nnc2SC)cc1
inactive: growth inhibition [1] -12.1% | growth inhibition [2] -8.38% | viability increase [3] -2.26% | viability [4] 101% | viability [5] 89.6% | inhibition [6] 2.47% | RAM network inhibition [7] 1.33%

CC(C)(C)Nc1ncnc2c1cnn2-c1ccccc1
inactive: growth inhibition [1] -3.38% | growth inhibition [2] 17.3% | viability increase [3] 2% | viability [4] 92.3% | viability [5] 90.3% | inhibition [6] 1.31% | RAM network inhibition [7] -2.37%

Cc1cc(C)c(NC(=O)CSc2nnc(-c3ccncc3)n2Cc2ccco2)c(Cl)c1
inactive: growth inhibition [1] 6.26% | growth inhibition [2] 12.8% | viability increase [3] -0.79% | viability [4] 98% | viability [5] 93.1% | inhibition [6] 1.79% | RAM network inhibition [7] 6.08%
